Measured values gathered from unrelated publications.
Compare with care: the assays were run in different laboratories.
Target: Macrophage-stimulating protein receptor (MST1R, Homo sapiens, UniProt Q04912)

| SMILES | effect on | mode | method | concentration | quantity | result |
| --- | --- | --- | --- | --- | --- | --- |
| Cn1cc(-c2cccc(N3CCc4c(sc5c4CC(C)(C)C5)C3=O)c2CO)cc(Nc2ccncn2)c1=O | enzyme activity | inhibitor |  | 1 µM | inhibition | 11% |
| COc1ncccc1-c1cnn2ccc(N3CCN(C(=O)OC(C)C)CC3)nc12 | binding |  | competition with immobilised ligand | 1 µM | remaining binding | 100% |
| C#Cc1n[nH]c2c(-c3cn([C@@H](C)c4ccccn4)c(=O)[nH]c3=O)cc(F)cc12 | enzyme activity | inhibitor |  | 0.1 µM | inhibition | 47.6% |
| Cc1nn(C)cc1-c1nc2c(N3CCN(Cc4ccc(Cl)cc4)CC3)c(Cl)cnc2[nH]1 | binding |  | competition with immobilised ligand | 1 µM | remaining binding | 100% |
| N#CC1(c2ccccn2)CCN(Cc2cc(C(=O)O)c(=O)n3ccccc23)CC1 | cell-free assay |  | competition with immobilised ligand | 1 µM | remaining binding | 100% |
| Cn1cc(-c2cc(F)cc(N3CCn4c(cc5c4CCCC5)C3=O)c2CO)cc(Nc2ccc(N3CCN(C4COC4)CC3)cn2)c1=O | enzyme activity | inhibitor |  | 0.1 µM | inhibition | 8% |
| CC(C)(C)c1cc(C=C(C#N)C#N)cc(Br)c1O | enzyme activity | inhibitor |  | 0.5 µM | remaining activity | 105% |
| Cn1cncc1[C@@](O)(COc1ccc(C#N)cc1-c1ccc(OC(F)(F)F)cc1)c1ccc(C#N)cc1 | cell-free assay |  | competition with immobilised ligand | 1 µM | remaining binding | 100% |
| COc1cc(Nc2ncc(F)c(Nc3ccc4c(n3)NC(=O)C(C)(C)O4)n2)cc(OC)c1OC | binding |  | competition with immobilised ligand | 10 µM | inhibition | 100% |
| C#Cc1n[nH]c2c(-c3cn([C@@H](C)c4ccccc4)c(=O)[nH]c3=O)cc(F)cc12 | enzyme activity | inhibitor |  | 0.1 µM | inhibition | 38.6% |
| O=c1[nH]c2ccccc2n1C1CCN(Cc2ccc(-c3[nH]c4cc5ncnc5cc4nc3-c3ccccc3)cc2)CC1 | cell-free assay |  |  | 0.5 µM | remaining signal | 111% |
